The term Ki denotes a dissociation constant, usually derived from enzyme kinetics or from competition with a known ligand. As a reminder, the EC50 is the midpoint of the concentration-response curve.

Test [1] deals with T1, Kappa-type opioid receptor (Homo sapiens, UniProt P41145). Description: Binding affinity towards recombinant human Opioid receptor kappa 1 transfected in to CHO cells for the displacement of […]. It counts as cell-based. The method in brief: (§1)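 Radioligand displacement (Ki) at cloned human opioid receptors expressed in CHO cells. Radioligands: [3H]DAMGO for mu, [3H]Cl-DPDPE for delta, [3H]U69593 for kappa.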

The target in test [2] is T2, Delta-type opioid receptor (Homo sapiens, UniProt P41143). Briefly: The antagonistic activity tested in [35S]GTP-gamma-S, Recombinant Human Opioid receptor delta 1 in to CHO cells for the displacement of [3H]Cl-DPDPE (delta). It counts as functional, cell-based. The method in brief: (§2)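 [35S]GTPγS binding in CHO cells expressing cloned human opioid receptors. Antagonist affinity (Ke) was derived from the compound's blockade of a standard agonist: DAMGO at mu, Cl-DPDPE at delta, U69593 at kappa.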

Test [3] deals with T2, Delta-type opioid receptor. Briefly: Binding affinity towards recombinant human Opioid receptor delta 1 transfected in to CHO cells for the displacement of [3H]Cl-DPDPE (delta). It is filed as cell-based. The method in brief:
as §1
(Loss of bound radioactivity is the signal in a displacement assay; it reports binding, not function.)

Test [4] deals with T3, Mu-type opioid receptor (Homo sapiens, UniProt P35372). Description: Binding affinity towards recombinant human Opioid receptor mu 1 transfected in to CHO cells for the displacement of [3H]DAMGO (mu). It counts as cell-based. The method in brief:
as §1

Test [5] has as its target T1, Kappa-type opioid receptor. Description: The antagonistic activity of compound was tested in [35S]GTP-gamma-S, Recombinant Human Opioid receptor kappa 1 transfected in to CHO cells for the displacement of [3H]U-69593. It counts as functional, cell-based. The method in brief: as §2
A general note: GTPγS resists hydrolysis and so accumulates on activated G proteins.

For test [6], the target named is T3, Mu-type opioid receptor. Briefly: Selectivity ratio Opioid receptor mu 1 to Opioid receptor delta 1.
Test [7] addresses T3, Mu-type opioid receptor. Description: The partial agonist activity tested in [35S]-GTP-gamma S Recombinant Human Opioid receptor mu 1 transfected in to CHO cells for the displacement of [3H]-DAMGO (mu). It counts as functional, cell-based.
The target of test [8] is T2, Delta-type opioid receptor. Briefly: The antagonistic activity tested in [35S]GTP-gamma-S, Recombinant Human Opioid receptor delta 1 transfected in to CHO cells for the displacement of [3H]Cl-DPDPE (delta). It is filed as functional, cell-based. In short, it runs like this: as §2
The target of test [9] is T3, Mu-type opioid receptor. Description: The antagonistic activity tested in [35S]-GTP-gamma S Recombinant Human Opioid receptor mu 1 transfected in to CHO cells for the displacement of [3H]DAMGO (mu). It is filed as functional, cell-based. In short, it runs like this: as §2
Test [10] in a line: Selectivity ratio towards Opioid receptor kappa 1 to Opioid receptor delta 1.
Test [11] deals with T1, Kappa-type opioid receptor. Description: Binding affinity towards recombinant human Opioid receptor kappa 1 transfected in to CHO cells for the displacement of [3H]U-69593. It is filed as cell-based. In short, it runs like this:
as §1

Test [12] addresses T2, Delta-type opioid receptor. Description: Partial agonist activity tested in [35S]GTP-gamma-S, Recombinant Human Opioid receptor delta 1 transfected in to CHO cells for the displacement of [3H]Cl-DPDPE (delta). It counts as functional, cell-based.
Test [13] has as its target Opioid receptors; mu & delta (Homo sapiens) (UniProt P41143+P35372). Description: Selectivity ratio of Opioid receptor mu 1 to Opioid receptor delta 1. It is filed as protein assay.
Test [14] deals with T2, Delta-type opioid receptor. Description: Binding affinity towards recombinant humanOpioid receptor delta 1 transfected in to CHO cells for the displacement of [3H]Cl-DPDPE (delta). It counts as cell-based. In short, it runs like this:
as §1

Several values for one entry are separate records, joined by “and”; a condition that tells them apart may be missing. Equal values may be shown once. Some results are limits rather than exact numbers.

T2 sequence (P41143 whole entry): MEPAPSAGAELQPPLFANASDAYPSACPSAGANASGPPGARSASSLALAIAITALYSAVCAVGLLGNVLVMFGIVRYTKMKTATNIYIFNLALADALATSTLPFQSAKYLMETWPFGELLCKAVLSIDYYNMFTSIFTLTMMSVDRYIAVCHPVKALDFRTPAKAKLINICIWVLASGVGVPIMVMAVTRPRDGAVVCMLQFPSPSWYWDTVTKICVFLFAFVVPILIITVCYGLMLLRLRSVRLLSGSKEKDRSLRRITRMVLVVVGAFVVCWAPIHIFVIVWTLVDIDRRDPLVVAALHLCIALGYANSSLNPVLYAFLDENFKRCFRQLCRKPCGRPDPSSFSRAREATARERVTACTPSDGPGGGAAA
T1 sequence (P41145 whole entry): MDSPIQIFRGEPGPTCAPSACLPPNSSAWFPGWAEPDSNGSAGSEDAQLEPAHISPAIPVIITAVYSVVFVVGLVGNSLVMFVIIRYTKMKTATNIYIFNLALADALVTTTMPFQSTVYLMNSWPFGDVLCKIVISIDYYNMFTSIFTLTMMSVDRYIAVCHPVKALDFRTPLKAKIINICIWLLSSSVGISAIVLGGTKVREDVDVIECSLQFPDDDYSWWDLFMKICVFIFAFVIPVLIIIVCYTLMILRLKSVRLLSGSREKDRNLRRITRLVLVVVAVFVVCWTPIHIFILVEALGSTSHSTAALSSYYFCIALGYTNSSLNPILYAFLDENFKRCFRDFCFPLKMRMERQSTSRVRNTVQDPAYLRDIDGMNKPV
T3 sequence (P35372 whole entry): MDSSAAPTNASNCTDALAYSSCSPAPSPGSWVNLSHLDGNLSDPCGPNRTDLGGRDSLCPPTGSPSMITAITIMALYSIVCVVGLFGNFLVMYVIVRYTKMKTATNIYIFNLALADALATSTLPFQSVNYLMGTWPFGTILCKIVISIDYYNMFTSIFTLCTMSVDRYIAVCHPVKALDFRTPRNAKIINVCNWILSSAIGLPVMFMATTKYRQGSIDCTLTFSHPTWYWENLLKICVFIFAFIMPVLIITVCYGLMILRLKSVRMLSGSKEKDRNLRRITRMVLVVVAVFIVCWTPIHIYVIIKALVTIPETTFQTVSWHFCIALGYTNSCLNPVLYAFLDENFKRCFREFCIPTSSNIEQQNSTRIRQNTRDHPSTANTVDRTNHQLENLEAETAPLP
Chain of Opioid receptors; mu & delta (Homo sapiens) (P35372 whole entry, looked up): as the sequence (P35372 whole entry) above
Chain of Opioid receptors; mu & delta (Homo sapiens) (P41143 whole entry, looked up): as the sequence (P41143 whole entry) above

Regarding `Cc1ccc(-c2cn(Cc3ccccc3)c3c2C[C@@]2(O)C4Cc5ccc(O)c6c5[C@@]2(CCN4CC2CC2)[C@H]3O6)cc1`, the Ki in test [1] came out at 108 nM; in test [3], 23.5 nM; at Mu-type opioid receptor [4], 77.9 nM. In addition, the Ke in test [2] was 2.37 nM; in test [5] it was 61.1 nM. In addition, the Ratio at Mu-type opioid receptor [6] came to 3.3. For the same compound, at Mu-type opioid receptor [7], the EC50 stood at 1360 nM.

Turning to `Oc1ccc2c3c1O[C@H]1c4[nH]c5ccccc5c4C[C@@]4(O)[C@@H](C2)N(CC2CC2)CC[C@]314`, the values for the Ke (in test [8]; on Mu-type opioid receptor [9]; in test [5]) were 0.11 nM, 4.26 nM and 4.95 nM, respectively.

Regarding `CCCN1CC[C@]23c4c5ccc(O)c4O[C@H]2c2c(c(-c4ccccc4)cn2Cc2ccccc2)C[C@@]3(O)C1C5`, the Ki in test [1] was found to be 191 nM; in [3], 21.2 nM; on Mu-type opioid receptor [4] it was 40.1 nM. Moreover, the Ke in [8] turned out to be 6.4 nM; at Mu-type opioid receptor [9] it was 45.3 nM; in test [5], 210 nM.

`CN1CC[C@]23c4c5ccc(O)c4O[C@H]2c2c(c(-c4ccccc4)cn2Cc2ccccc2)C[C@@]3(O)C1C5`: the results for the Ratio in test [10] and in test [13] were 1.6 and 0.43, respectively. The Ki in test [11] was 187 nM; in [3] it was 116 nM; on Mu-type opioid receptor [4], 49.5 nM. Also, the EC50 in test [12] turned out to be 55.2 nM. Moreover, the figures for the Ke (on Mu-type opioid receptor [9]; in test [5]) were 14.1 nM and 1160 nM, respectively.

For the compound `COc1ccc2c3c1O[C@H]1c4c(c(-c5ccccc5)cn4Cc4ccccc4)C[C@@]4(O)C(C2)N(C)CC[C@]314`, the Ratio in test [10] and in test [13] was over 31 throughout. Moreover, the Ki was over 10000 nM in [11], 322 nM in test [3] and over 10000 nM at Mu-type opioid receptor [4].

Take `Oc1ccc2c3c1O[C@H]1c4c(c(-c5ccccc5)cn4Cc4ccccc4)C[C@@]4(O)C(C2)N(CC2CC2)CC[C@]314`: the Ki amounted to 120 nM in [1], 13.7 nM in test [14] and 16.8 nM on Mu-type opioid receptor [4].

Take `Cc1c(-c2ccccc2)c2c(n1Cc1ccccc1)[C@@H]1Oc3c(O)ccc4c3[C@@]13CCN(CC1CC1)C(C4)[C@]3(O)C2`: the figures for the Ki (in [1]; in [3]; on Mu-type opioid receptor [4]) were 183 nM, 17.3 nM and 52.7 nM, respectively. For the same compound, the values for the Ke (in test [8]; on Mu-type opioid receptor [9]; in test [5]) were 3.68 nM, 17.7 nM and 306 nM, respectively. In addition, the Ratio in [13] is 3 and 5.
